Drawing on ChEMBL document CHEMBL5357044, “Discovery of a dual-acting inhibitor of interleukin-1β and STATs for the treatment of inflammatory bowel disease” (RSC Med Chem, 2024), this text covers Activity and inhibition for 1 compound.

Series [1] concerns Mus musculus. Briefly: Anti-colitis activity against DSS-induced ulcerative colitis mouse model assessed as increase in body weight at 0.2 to 0.6 mg/kg, ip treated every 72 hrs for 9 days. Format: functional, organism-based. The following applies: dose 0.2-0.6 mg/kg, time 9.0 day. Summed up:
(§1)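 Mice given 2.5% DSS water days 1–7, then water to day 9. Dosing: i.p. 0.2 or 0.6 mg kg−1 in 50% PEG300 on days 2, 5, 8. Body weight and fecal occult blood scored daily. Colon length measured after sacrifice on day 9. Mean ± s.e.m.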

The target of series [2] is NACHT, LRR and PYD domains-containing protein 3 (Mus musculus) (UniProt Q8R4B8). Briefly: Inhibition of NLRP3 inflammasome activation in mouse J774.A1 cells assessed as reduction in caspase-1 p20 subunits release at 50 to 200 nM pretreated for 1 hr followed by nigericin treatment for 1 hr by Western blot analysis. The following applies: dose 50-200 nM, time 2.0 hrs. Format: cell-based. Summed up:
(§2)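 J774A.1 cells, LPS 1 μg mL−1 for 5 h, compound exposure, nigericin 10 μM 1 h. RIPA lysis with protease inhibitor and BCA quantitation, then SDS-PAGE/PVDF. Blocked 5% milk, primary antibodies overnight at 4 °C, HRP secondaries, ECL detection.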
On the technique in general: A western blot detects proteins with antibodies after separation by electrophoresis.

The subject of series [3] is Colon. Briefly: Downregulation of IL-6 level in colon tissue of DSS-induced ulcerative colitis mouse model at 0.2 to 0.6 mg/kg, ip treated every 72 hrs for 9 days by ELISA. Format: functional, organism-based. The following applies: dose 0.2-0.6 mg/kg, time 9.0 day. Summed up: (§3)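 Colitis induced with 2.5% DSS in drinking water on days 1–7, plain water days 8–9. Compound given i.p. at 0.2 and 0.6 mg kg−1 in 50% PEG300 on days 2, 5 and 8. Mice killed on day 9; colon tissue cytokines measured by ELISA. Mean ± s.e.m.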
(In general: ELISA stands for enzyme-linked immunosorbent assay.)

The subject of series [4] is Colon. The experiment in a line: Downregulation of TNF-alpha level in colon tissue of DSS-induced ulcerative colitis mouse model at 0.2 to 0.6 mg/kg, ip treated every 72 hrs for 9 days by ELISA. Type of series: functional, organism-based. The following applies: dose 0.2-0.6 mg/kg, time 9.0 day. Summed up:
as §3

Series [5] deals with Signal transducer and activator of transcription 3 (Mus musculus) (UniProt P42227). The experiment in a line: Inhibition of STAT3 expression in LPS-treated mouse J774.A1 cells at 50 to 200 nM treated for 1 hr by Western blot analysis. Format: cell-based. The following applies: dose 50-200 nM. Summed up:
(§4)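 J774A.1 cells pretreated with LPS and compound, lysed in RIPA. pSTAT1, STAT1, pSTAT3, STAT3, pSTAT5 and STAT5 detected by SDS-PAGE western blot with ECL.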

Series [6] in a line: Toxicity in mouse assessed as inactive state of animal at 2 mg/kg/day, ip treated for 7 days. Format: organism-based. The following applies: in vivo, 168 h, time 7 day. Summed up: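 Preliminary tolerability study: mice (n = 2) injected intraperitoneally at 2 mg kg−1 per day for 7 days. General state and activity observed.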
Series [7] has as its target Nlrp3/Pycard (Mus musculus) (UniProt Q8R4B8+Q9EPB4). Briefly: Inhibition of NLRP3-ASC interaction in LPS-treated mouse J774.A1 cells at 50 to 200 nM pretreated for 1 hr followed by nigericin treatment for 1 hr by Co-IP assay. Type of series: cell-based. The following applies: dose 50-200 nM, time 2.0 hrs. Summed up: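 Primed/treated J774A.1 cells (LPS 1 μg mL−1 5 h, compound, nigericin 10 μM 1 h) lysed on ice 30 min. Precleared with Protein A/G agarose overnight at 4 °C, then primary antibody (IgG control) overnight at 4 °C. Protein A/G added 6 h, beads washed five times with D-PBS, boiled in SDS buffer and western blotted.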

Series [8] deals with Mus musculus. Briefly: Anti-colitis activity against DSS-induced ulcerative colitis mouse model assessed as increase in colon length at 0.2 to 0.6 mg/kg, ip treated every 72 hrs for 9 days. Format: functional, organism-based. The following applies: dose 0.2-0.6 mg/kg, time 9.0 day. Summed up: as §1
A further series has as its system Intestine. The experiment in a line: Anti-colitis activity against DSS-induced ulcerative colitis mouse model assessed as decrease in STAT-1 level in intestinal tissue at 0.2 to 0.6 mg/kg, ip treated every 72 hrs for 9 days by Western blot analysis. Type of series: functional, organism-based. The following applies: dose 0.2-0.6 mg/kg, time 9.0 day. The procedure, abridged: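 DSS model (2.5% in drinking water days 1–7, water days 8–9). Dosing was i.p. at 0.2 and 0.6 mg kg−1 in 50% PEG300 on days 2, 5, 8. Intestinal tissue taken at sacrifice on day 9. Lysed in RIPA with protease inhibitor and BCA-quantified, then run on SDS-PAGE/PVDF and probed for STAT1, STAT3, STAT5 and caspase-1. ECL detection.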

The target of series [9] is NACHT, LRR and PYD domains-containing protein 3 (Mus musculus) (UniProt Q8R4B8). The experiment in a line: Inhibition of NLRP3 inflammasome activation in mouse J774.A1 cells assessed as reduction in mature IL-1beta release at 50 to 200 nM pretreated for 1 hr followed by nigericin treatment for 1 hr by Western blot analysis. The following applies: dose 50-200 nM, time 2.0 hrs. Format: cell-based. The procedure, abridged:
as §2

The target is the same in series [10]. Briefly: Inhibition of NLRP3 inflammasome activation in mouse J774.A1 cells assessed as NLRP3 ubiquitination at 100 nM pretreated for 1 hr followed by nigericin treatment for 1 hr. The following applies: time 2.0 hrs.
Series [11] has the same target. The experiment in a line: Inhibition of NLRP3 inflammasome activation in mouse J774.A1 cells assessed as reduction in cleaved GSDMD production at 50 to 200 nM pretreated for 1 hr followed by nigericin treatment for 1 hr by Western blot analysis. Format: cell-based. The following applies: dose 50-200 nM, time 2.0 hrs. Summed up:
as §2

The target is the same in series [12]. The experiment in a line: Inhibition of NLRP3 inflammasome activation in mouse BMDM cells assessed as reduction in LPS-stimulated IL-1beta level at 50 to 200 nM pretreated for 1 hr followed by nigericin treatment for 30 mins by ELISA. The following applies: dose 50-200 nM, time 1.5 hrs. Type of series: cell-based. The procedure, abridged:
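Bone-marrow macrophages in RPMI 1640/10% FBS/M-CSF. LPS priming at 0.5 μg mL−1 for 3 h, compound 1 h. NLRP3 then triggered by nigericin 10 μM for 0.5 h or imiquimod 900 μM for 2 h. Supernatant IL-1β by ELISA.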

The subject of another series is J774.A1. Briefly: Inhibition of STAT5 expression in LPS-treated mouse J774.A1 cells assessed as reduction in STAT5 phosphorylation at 50 to 200 nM treated for 1 hr by Western blot analysis. Format: cell-based. The following applies: dose 50-200 nM. Summed up:
as §4

The structures appear in SMILES notation. Calls of active or inactive are those of the source. No cut-off for these calls is given here.

Sequence of NACHT, LRR and PYD domains-containing protein 3 (Mus musculus) (Q8R4B8 whole entry, the tested form may be a part): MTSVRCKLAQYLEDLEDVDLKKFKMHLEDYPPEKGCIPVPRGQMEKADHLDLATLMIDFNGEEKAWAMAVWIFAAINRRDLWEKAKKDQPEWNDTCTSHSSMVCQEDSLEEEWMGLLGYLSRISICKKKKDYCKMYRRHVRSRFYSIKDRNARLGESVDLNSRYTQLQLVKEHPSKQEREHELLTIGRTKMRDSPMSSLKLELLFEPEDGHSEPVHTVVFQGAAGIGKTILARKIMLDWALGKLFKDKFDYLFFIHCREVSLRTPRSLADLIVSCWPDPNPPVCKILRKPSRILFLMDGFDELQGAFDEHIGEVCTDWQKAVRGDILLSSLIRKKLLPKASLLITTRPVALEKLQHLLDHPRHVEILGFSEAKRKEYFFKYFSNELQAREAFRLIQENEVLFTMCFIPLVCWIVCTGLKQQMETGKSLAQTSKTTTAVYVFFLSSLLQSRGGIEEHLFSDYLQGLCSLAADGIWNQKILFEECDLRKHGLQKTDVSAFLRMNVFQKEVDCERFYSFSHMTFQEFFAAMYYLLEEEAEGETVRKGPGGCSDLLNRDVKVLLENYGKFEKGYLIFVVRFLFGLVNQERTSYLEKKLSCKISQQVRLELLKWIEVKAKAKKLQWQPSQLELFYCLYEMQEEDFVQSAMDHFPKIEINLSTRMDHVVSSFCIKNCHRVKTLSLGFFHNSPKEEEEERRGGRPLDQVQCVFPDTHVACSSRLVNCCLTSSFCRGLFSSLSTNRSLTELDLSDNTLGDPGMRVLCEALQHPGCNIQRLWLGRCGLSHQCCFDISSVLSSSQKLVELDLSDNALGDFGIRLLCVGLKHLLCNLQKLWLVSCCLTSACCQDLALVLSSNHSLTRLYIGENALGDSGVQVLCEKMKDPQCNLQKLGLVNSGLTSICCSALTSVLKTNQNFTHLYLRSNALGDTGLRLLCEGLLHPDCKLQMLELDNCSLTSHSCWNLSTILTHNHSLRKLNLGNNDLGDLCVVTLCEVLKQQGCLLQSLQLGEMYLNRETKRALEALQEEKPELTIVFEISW
Sequence of Signal transducer and activator of transcription 3 (Mus musculus) (P42227 whole entry): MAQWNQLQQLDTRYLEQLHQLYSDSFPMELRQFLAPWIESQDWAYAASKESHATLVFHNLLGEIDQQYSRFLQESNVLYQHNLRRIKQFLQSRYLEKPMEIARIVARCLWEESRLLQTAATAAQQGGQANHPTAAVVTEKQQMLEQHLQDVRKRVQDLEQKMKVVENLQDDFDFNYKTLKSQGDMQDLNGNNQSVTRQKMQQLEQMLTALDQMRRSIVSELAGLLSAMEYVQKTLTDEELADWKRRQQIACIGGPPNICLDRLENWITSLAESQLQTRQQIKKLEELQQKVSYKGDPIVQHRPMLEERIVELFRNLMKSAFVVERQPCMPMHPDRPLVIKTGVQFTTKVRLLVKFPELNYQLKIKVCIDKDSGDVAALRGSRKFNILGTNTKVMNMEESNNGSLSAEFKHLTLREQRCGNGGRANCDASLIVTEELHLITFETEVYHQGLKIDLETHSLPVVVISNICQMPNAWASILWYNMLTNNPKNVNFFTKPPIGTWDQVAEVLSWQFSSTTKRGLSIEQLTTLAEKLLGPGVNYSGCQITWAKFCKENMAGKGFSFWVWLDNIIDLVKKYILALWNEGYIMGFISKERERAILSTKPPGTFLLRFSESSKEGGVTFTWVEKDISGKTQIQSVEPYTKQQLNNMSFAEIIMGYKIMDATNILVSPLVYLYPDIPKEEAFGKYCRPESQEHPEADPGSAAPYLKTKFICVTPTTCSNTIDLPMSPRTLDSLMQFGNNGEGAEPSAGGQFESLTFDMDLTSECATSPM
Sequence of Nlrp3/Pycard (Mus musculus) (Q8R4B8 whole entry, looked up): as the sequence (Q8R4B8 whole entry, the tested form may be a part) above
Sequence of Nlrp3/Pycard (Mus musculus) (Q9EPB4 whole entry, looked up): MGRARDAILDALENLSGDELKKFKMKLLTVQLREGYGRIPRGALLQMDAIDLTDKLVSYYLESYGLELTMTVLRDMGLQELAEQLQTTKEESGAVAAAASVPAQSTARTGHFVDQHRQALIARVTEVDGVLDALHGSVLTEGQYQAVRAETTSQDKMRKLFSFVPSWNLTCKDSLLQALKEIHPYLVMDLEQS

Consider `Cc1cc(/C=C/C(=O)c2ccc(C(=O)N[C@@H](Cc3ccccc3)C(=O)N[C@@H](CC(C)C)B(O)O)cc2)cc(C)c1O`, for which the outcome in the series with Mus musculus [1], in the series with Mus musculus [8] and with Intestine was Active. Moreover, the inhibition entry in series [2], in series [7], in series [9], in series [10], in series [11] and in [12] was “Active” throughout. In the series on J774.A1, the inhibition entry was “Active”. The result in the series on Colon [3] and in the series with Colon [4] was inactive. Besides, the inhibition result in series [5] is “inactive”. Also, in series [6], the Activity result is “Toxic”.
